The text below walks through data of ChEMBL document CHEMBL3600334, “Neolignans from Aristolochia fordiana Prevent Oxidative Stress-Induced Neuronal Death through Maintaining the Nrf2/HO-1 Pathway in HT22 Cells” (J Nat Prod, 2015).

The structures appear in SMILES notation. The source made the active and inactive calls. The rule behind the calls is not given here.

Data set [1] has as its system HT-22. As to the kind of experiment: Cytotoxicity against mouse HT22 cells assessed as cell viability at 30 uM after 24 hrs by MTT assay. The conditions noted are these: ht-22, 24 h. The class given is cell-based. In a few lines: (§1)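 HT22 mouse hippocampal cells in DMEM/10% FBS, 37 °C, 5% CO2, seeded 10 000 cells/well and grown 24 h. Compounds added from DMSO stock (0.1% DMSO vehicle) for 24 h. MTT (5 mg/mL) 2 h at 37 °C, formazan dissolved in DMSO, OD 570 nm. Expressed as fold of untreated control; n = 6 wells.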
Background: Tetrazolium assays rely on reduction of a dye to a coloured formazan, in cell work by metabolically active cells.

The subject of data set [2] is HT-22. Kind of data set: Neuroprotective activity in mouse HT22 cells assessed as protection against glutamate-induced cell death at 1 to 30 uM pretreated 30 mins before glutamate challenge measured after 24 hrs by MTT assay. The class given is functional, cell-based. An outline of the steps: (§2)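 HT22 cells seeded 10 000/well, 24 h. Compounds (0.1% DMSO vehicle) added 30 min before 2 mM glutamate, then 24 h. MTT (5 mg/mL) 2 h at 37 °C, formazan in DMSO, OD 570 nm. Fold of untreated control; mean ± SD, n = 6.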

The subject of data set [3] is HT-22. Kind of data set: Neuroprotective activity in mouse HT22 cells assessed as protection against glutamate-induced cell death pretreated 30 mins before glutamate challenge measured after 24 hrs by MTT assay. The class given is functional, cell-based. In a few lines: as §2
The test system of data set [4] is HT-22. Kind of data set: Neuroprotective activity in mouse HT22 cells assessed as protection against glutamate-induced change in cell morphology at 1 to 30 uM pretreated 30 mins before glutamate challenge measured after 24 hrs by MTT assay. The conditions noted are these: in the assay text read “by photomicroscopy” for “by MTT assay”. The class given is functional, cell-based. In a few lines: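 HT22 cells given compounds 30 min before 2 mM glutamate for 24 h. Morphology then photographed under a photomicroscope.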

Data set [5] concerns HT-22. As to the kind of experiment: Cytotoxicity against mouse HT22 cells assessed as […] at 30 uM after 24 hrs by MTT assay. The class given is cell-based. The conditions noted are these: ht-22, 24 h. An outline of the steps:
as §1

The subject of data set [6] is HT-22. Kind of data set: Neuroprotective activity in mouse HT22 cells assessed as decrease of glutamate-induced ROS production at 30 uM pretreated 30 mins before glutamate challenge measured after 12 hrs using H2DCF-DA staining by fluorescence assay. The class given is functional, cell-based. In a few lines:
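HT22 cells given 30 μM compound 30 min before 2 mM glutamate for 12 h. After a PBS wash, stained with 10 μM H2-DCF-DA in serum-free medium, 25 min, 37 °C, dark. Cells photographed, then lysed in 1% Triton X-100/PBS 10 min at 37 °C. Fluorescence read at ex 490/em 525 nm, as percent of untreated control.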

Data set [7] deals with HT-22. As to the kind of experiment: Neuroprotective activity in mouse HT22 cells assessed as decrease of glutamate-induced decrease in Nrf2/HO-1 protein expression at 30 uM pretreated 30 mins before glutamate challenge measured after 12 hrs by Western blotting assay. The class given is functional, cell-based. Background: Immunoblotting shows a protein as a band on a membrane.

The test system of data set [8] is HT-22. Kind of data set: Effect on Nrf2/HO-1 protein expression in mouse HT22 cells at 30 uM after 12 hrs by Western blotting assay.
Data set [9] has as its system HT-22. As to the kind of experiment: Neuroprotective activity in mouse HT22 cells assessed as decrease of glutamate-induced increase in LDH level at 30 uM pretreated 30 mins before glutamate challenge measured after 24 hrs.
Data set [10] deals with HT-22. As to the kind of experiment: Neuroprotective activity in mouse HT22 cells assessed as decrease of glutamate-induced decrease in Bcl-2 protein expression at 30 uM pretreated […] by Western blotting assay.

Turning to `C/C=C/c1cc(OC)c2oc(-c3ccc(O)c(OC)c3)c(C)c2c1`, the results for the Activity result in the data set on HT-22 [1], in the data set with HT-22 [3] and in the data set on HT-22 [5] were “Non-toxic”, “Dose-dependent effect” and “Toxic”, respectively. Besides, the result in the data set with HT-22 [2], with HT-22 [4], with HT-22 [6], in the data set on HT-22 [7], in the data set on HT-22 [9] and in the data set with HT-22 [10] was Active. Moreover, the outcome in the data set with HT-22 [8] was inactive.
For the molecule `C/C=C/c1cc(OC)c2oc(-c3ccc(O)cc3)c(C)c2c1`, the Activity entry in the data set on HT-22 [1] was “Non-toxic”; with HT-22 [3], “Dose-dependent effect”. Further, the result in the data set with HT-22 [2], in the data set with HT-22 [4], in the data set on HT-22 [6], in the data set on HT-22 [7], with HT-22 [9] and in the data set on HT-22 [10] was Active. Further, in the data set on HT-22 [8], the result was inactive.
With `COc1cc([C@H]2O[C@@H](c3ccc(O)c(OC)c3)[C@@H](C)[C@@H]2C)ccc1O`, the Activity entry with HT-22 [1] was “Non-toxic”; with HT-22 [3], “Dose-dependent effect”. The outcome in the data set with HT-22 [2], in the data set with HT-22 [4], in the data set with HT-22 [6], in the data set on HT-22 [7], in the data set on HT-22 [9] and with HT-22 [10] was Active. Besides, in the data set with HT-22 [8], the outcome was inactive.
Take `C/C=C/c1cc(OC)c2c(c1)[C@@H](C)[C@H](c1ccc(O)c(OC)c1)O2` [LICARINE A]: the values for the Activity entry in the data set on HT-22 [1] and in the data set with HT-22 [3] were “Non-toxic” and “Dose-dependent effect”, respectively. Also, the outcome in the data set with HT-22 [2], in the data set with HT-22 [4], in the data set with HT-22 [6], with HT-22 [7], in the data set on HT-22 [9] and in the data set with HT-22 [10] was Active. The result in the data set with HT-22 [8] was inactive.
On to `COc1cc([C@H]2O[C@@H](c3ccc(O)c(OC)c3)[C@H](C)[C@@H]2C)ccc1O` [NECTANDRIN B], for which the Activity result with HT-22 [1] was “Non-toxic”; with HT-22 [3], “Dose-dependent effect”. Further, the result in the data set on HT-22 [2], in the data set on HT-22 [4], with HT-22 [6], with HT-22 [7], in the data set with HT-22 [9] and with HT-22 [10] was Active. Moreover, the result in the data set with HT-22 [8] was inactive.
`C/C=C/c1ccc2oc(-c3ccc(O)cc3)c(C)c2c1` [RATANIAPHENOL II]: the Activity result is “Non-toxic” in the data set with HT-22 [1], “Dose-dependent effect” with HT-22 [3] and “Toxic” with HT-22 [5]. In addition, the outcome with HT-22 [2], in the data set on HT-22 [4], in the data set on HT-22 [6], in the data set on HT-22 [7], in the data set with HT-22 [9] and with HT-22 [10] was Active. Also, in the data set with HT-22 [8], the result was inactive.
